Assay results published in ChEMBL document CHEMBL4190209, “Terpenoids from Euphorbia soongarica and Their Multidrug Resistance Reversal Activity” (J Nat Prod, 2017).

Legend:
[1] = Cytotoxicity against human KBv200 cells assessed as growth inhibition after 72 hrs by MTT assay; format: functional, cell-based; settings: KBv200, 72 h
Homo sapiens [2] = species on record: Homo sapiens; experiment: Inhibition of P-gp in human KBv200 cells assessed as increase in intracellular rhodamine123 accumulation by measuring fluorescence activity ratio at 10 uM incubated for 4 hrs followed by rhodamine123 addition measured after 1 hr by flow cytometry; format: cell-based
In short: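 KBv200 cells were plated at 1.5 × 10^5/mL and left overnight. Compounds were added at 10 μM in DMSO, with verapamil as reference, for 4 h at 37 °C, 5% CO2. Rho123 at 10 μM was then added for 1 h. Cells were washed twice, resuspended in ice-cold PBS and analysed by flow cytometry. FAR = (F treated − F DMSO control)/(F untreated − F DMSO control).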

KB = experiment: Cytotoxicity against human KB cells assessed as growth inhibition after 72 hrs by MTT assay; format: functional, cell-based
Homo sapiens [3] = species on record: Homo sapiens; experiment: Inhibition of P-gp in human KBv200 cells assessed as potentiation of navelbine-induced cytotoxicity by measuring reduction in navelbine IC50 at 10 uM after 72 hrs by MTT assay relative to control; format: cell-based
In short: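 KBv200 cells were seeded at 2500 cells/well for 12 h. Navelbine was added at 0.003–30 μM (0.003, 0.01, 0.03, 0.1, 0.3, 1, 3, 10, 30), alone or with modulator at 1, 3 or 10 μM, or with verapamil at 10 μM. Incubation was 72 h, followed by MTT read at A570. Navelbine IC50 came from percent growth inhibition. Reversal fold = IC50 of navelbine alone / IC50 of the combination.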

Row | SMILES | IC50 [1] [µM] | Ratio (Homo sapiens [2]) | IC50 (KB) [µM] | fold change (FC) (Homo sapiens [3])
1 | C[C@H]1CC2=C([C@H]1O)[C@@H](O)[C@]1(C)CC[C@H]3[C@@H]([C@@H](OC(=O)c4ccccc4)[C@]1(C)C2=O)C3(C)C | 16.1 | 1.79 | 13.5 | –
2 | C[C@H](/C=C/C=O)[C@@H]1CC[C@]2(C)C3=C(CC[C@@]12C)[C@@]1(C)CC[C@H](O)C(C)(C)[C@@H]1CC3=O | > 30 | 1.25 | > 30 | –
3 | C=C1CC[C@H]2[C@@H]([C@@H]3[C@@H]1C1=C(C[C@H](C)C1=O)[C@@H](O)[C@@]3(C)O)C2(C)C | > 30 | 0.76 | > 30 | –
4 | CC(=O)CC/C(=C/C1=C(C)CCC1=O)C(C)C [LITSEACHROMOLAEVANE B] | > 30 | 0.4 | > 30 | –
5 | COc1ccc(CCN(C)CCCC(C#N)(c2ccc(OC)c(OC)c2)C(C)C)cc1OC (stereo not drawn) | – | 2.25 | – | 259
6 | C/C1=C/C[C@H]2[C@@H](/C=C(\C)C(=O)[C@@]3(OC(=O)c4ccccc4)C[C@H](C)[C@H](O)[C@@H]3[C@H]1O)C2(C)C | > 30 | 1.13 | 27.2 | –
7 | CC(=O)/C=C/C[C@@H](C)[C@@H]1CC[C@]2(C)C3=C(CC[C@@]12C)[C@@]1(C)CC[C@H](O)C(C)(C)[C@@H]1CC3=O | 22.9 | 1.3 | 21.6 | –
8 | C[C@@H]1C[C@]2(O)C(=O)[C@@]3(C)[C@H](OC(=O)c4ccccc4)[C@@H]4[C@H](CC[C@@]3(C)[C@H](O)[C@H]2[C@H]1O)C4(C)C | 29.2 | 0.94 | > 30 | –
9 | C/C1=C\[C@@H]2[C@H](C[C@@H](O)/C(C)=C/[C@H]3[C@@H](OC(=O)c4ccccc4)[C@@H](C)C[C@]3(O)C1=O)C2(C)C | 20.6 | 0.43 | 21.4 | –
10 | C[C@H]1C[C@]2(OC(=O)c3ccccc3)C(=O)[C@@]3(C)[C@@H]4[C@@H](O)C(C)(C)[C@H]4CC[C@@]3(C)[C@H](O)[C@H]2[C@H]1O | > 30 | 0.63 | 20.1 | –
11 | CC(=O)O[C@]12C[C@H](C)[C@H](O)[C@@H]1/C=C(\C)CC[C@H]1[C@@H](/C=C(\C)C2=O)C1(C)C [JOLKINOL D] | 19.9 | 0.66 | 25.9 | –
12 | C/C1=C\[C@@H]2[C@H](CC[C@@]3(C)O[C@@H]3[C@H]3[C@@H](O)[C@@H](C)C[C@]3(OC(=O)c3ccccc3)C1=O)C2(C)C [LATILAGASCENE F] | > 30 | 1.3 | > 30 | –
13 | CC1=C2C=C3CC[C@@H]4C(C)(C)[C@@H](O)CC[C@@]4(C)[C@@H]3C[C@H]2OC1=O [HELIOSCOPINOLIDE B] | > 30 | 0.49 | 20.8 | –
14 | C[C@H]1C[C@]2(OC(=O)/C=C/c3ccccc3)C(=O)/C(CO)=C/[C@@H]3[C@H](CC[C@@]4(C)O[C@H]4[C@H]2[C@H]1O)C3(C)C | > 30 | 0.35 | > 30 | –
15 | C=C1CC[C@H]2[C@@H](/C=C(\C)C(=O)[C@@]3(OC(C)=O)C[C@H](C)[C@H](O)[C@@H]3[C@H]1O)C2(C)C | > 30 | 0.7 | > 30 | –
16 | CC(=O)N[C@@H]1[C@@H]2[C@H](CC[C@@]3(C)[C@H](O)[C@H]4[C@@H](OC(=O)/C=C/c5ccccc5)[C@@H](C)C[C@]4(O)C(=O)[C@@]13C)C2(C)C | > 30 | 1.51 | > 30 | –
17 | CC1(C)CC[C@]2(C)CC(=O)[C@]3(C)C4=C(CC[C@@]3(C)[C@@H]2C1)[C@@]1(C)CC[C@H](O)C(C)(C)[C@@H]1CC4=O | 12 | 0.95 | 10.3 | –
18 | CC1=C2C=C3CC[C@@H]4C(C)(C)C(=O)CC[C@@]4(C)[C@@H]3C[C@H]2OC1=O [HELIOSCOPINOLIDE E] | > 30 | 0.45 | 22.4 | –
19 | CC(=O)O[C@H]1C(=O)[C@@]2(C)[C@H]([C@H](OC(=O)c3ccccc3)[C@]3(O)C[C@H](OC(=O)[C@H](O)[C@@H](NC(=O)c4ccccc4)c4ccccc4)C(C)=C1C3(C)C)[C@]1(OC(C)=O)CO[C@@H]1C[C@@H]2O [PACLITAXEL] | 2.12 | – | 0.0036 | –
20 | CC(=O)O[C@]12C[C@H](C)[C@H](O)[C@@H]1[C@@H](O)/C(C)=C/C[C@H]1[C@@H](/C=C(\C)C2=O)C1(C)C | > 30 | 1.27 | > 30 | –
21 | C[C@H]1C[C@]2(O)C(=O)[C@@]3(C)[C@H](OC(=O)c4ccccc4)[C@@H]4[C@H](CC[C@@]3(C)[C@H](O)[C@H]2[C@H]1O)C4(C)C | 29 | 0.97 | 26.6 | –
22 | CC(=O)[C@@H]1CC[C@]2(C)C3=C(CC[C@@]12C)[C@@]1(C)CC[C@H](O)C(C)(C)[C@@H]1CC3=O | > 30 | 0.98 | > 30 | –
23 | C[C@H]1C[C@]2(OC(=O)/C=C/c3ccccc3)C(=O)[C@@]3(C)[C@@H]4[C@@H](O)C(C)(C)[C@H]4CC[C@@]3(C)[C@H](O)[C@H]2[C@H]1O | 10.6 | 1.47 | 10.9 | –
24 | C/C1=C\[C@@H]2[C@H](CC[C@@]3(C)O[C@@H]3[C@H]3[C@@H](O)[C@@H](C)C[C@]3(OC(=O)/C=C/c3ccccc3)C1=O)C2(C)C [JOLKINOL B] | 18.2 | 3.61 | 19.8 | –
25 | C/C1=C\[C@@H]2[C@H](C[C@@H](O)[C@@]3(C)O[C@@H]3[C@H]3[C@@H](OC(=O)c4ccccc4)[C@@H](C)C[C@]3(O)C1=O)C2(C)C | > 30 | 0.44 | > 30 | –
